For 17 molecules, IC50 and MIC results are on record in ChEMBL document CHEMBL3286348, “Undecaprenyl diphosphate synthase inhibitors: antibacterial drug leads” (J Med Chem, 2014).

Values after ≈ are worked out from the molar mass of the structure shown.

Experiment [1] in a line: Inhibition of Escherichia coli UPPS-mediated condensation of FPP with IPP by spectrophotometric analysis. In short, it runs like this: (§1)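 Continuous spectrophotometric assay of FPP + IPP condensation by purified recombinant UPPS (EcUPPS or SaUPPS): 350 μM IPP, 35 μM FPP, 400 μM MESG to follow PPi release, 20 mM Tris·HCl pH 7.5, 0.01% v/v Triton X-100, 1 mM MgCl2.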
The test system of experiment [2] is Bacillus subtilis. In words: Antibacterial activity against Bacillus subtilis subsp. subtilis ATCC 6051 after 12 to 16 hrs by broth dilution method. It is filed as functional, organism-based. In short, it runs like this: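 Microbroth dilution: 16 h LB culture diluted 50-fold, grown to OD600 ∼0.4, diluted 500-fold into LB and plated. Compound serially diluted from 0.5 mM; incubation 12–16 h at 37 °C; growth read as absorbance at 570 nm. IC50 by nonlinear regression, averaged over two independent experiments.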

Experiment [3] relates to Escherichia coli. In words: Antibacterial activity against Escherichia coli ATCC 29425 after 3 hrs by MTT assay. Format: functional, organism-based. The settings on record: ATCC 29425, 3 h. In short, it runs like this:
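Overnight (16 h) culture diluted 50-fold into LB, grown to OD600 ∼0.4, then diluted 500-fold and plated. Compound 2-fold serial dilutions from 0.3 mM; 3 h at 37 °C to mid-exponential phase. Viability read by MTT (2–4 h, then detergent 2 h at 23 °C in dark), absorbance 570 nm. IC50 by nonlinear regression, mean of two independent experiments.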

A short description of experiment [4]: Inhibition of Staphylococcus aureus UPPS-mediated condensation of FPP with IPP by spectrophotometric analysis. In short, it runs like this:
as §1

A further experiment deals with Saccharomyces cerevisiae. In words: Toxicity in Saccharomyces cerevisiae ATCC 208352 after 36 hrs by broth dilution method. It is filed as organism-based. The settings on record: ATCC 208352, 36 h. In short, it runs like this: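 Yeast growth inhibition run in YPD medium: inoculum prepared by 50-fold dilution, growth to OD600 ∼0.4, then 500-fold dilution. Compound serially diluted from 0.5 mM; plates held 36 h at 37 °C; absorbance at 570 nm. IC50 by nonlinear regression, mean of two independent experiments.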

In a further experiment the test system is Staphylococcus aureus. The experiment in a line: Antibacterial activity against methicillin-resistant Staphylococcus aureus USA300 after 16 hrs by microbroth dilution method. It is filed as functional. As to conditions: USA300, 16 h. In short, it runs like this:
(§2)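 Stationary-phase cultures grown in brain–heart infusion medium at 37 °C, adjusted to OD600 0.016 in BHI, then plated. 2-fold dilutions from 0.25 to 64 μg mL–1 with DMSO as vehicle control. Kanamycin (1–32 μg mL–1) was the control for L. monocytogenes and gentamycin (1–64 μg mL–1) for S. aureus and E. faecalis. Incubated covered at 37 °C for 16 h with shaking. MIC was the concentration giving at least 99% growth suppression by turbidity.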

The subject of experiment [5] is Bacillus anthracis. The experiment in a line: Antibacterial activity against Bacillus anthracis Sterne after 16 hrs by microbroth dilution method in presence of ampicillin. It is filed as functional.
In experiment [6] the test system is Escherichia coli. The experiment in a line: Antibacterial activity against Escherichia coli MC4100 after 16 hrs by microbroth dilution method. It is filed as functional. The settings on record: MC4100, 16 h. In short, it runs like this: (§3)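 Stationary-phase cultures grown in LB broth at 37 °C, adjusted to OD600 0.016 in LB, then added to 96-well plates. 2-fold dilutions from 0.25 to 64 μg mL–1, with kanamycin (1–32 μg mL–1) and DMSO as controls. Incubated covered at 37 °C for 16 h with shaking. MIC taken as the lowest concentration suppressing at least 99% of growth, judged by turbidity.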

The test system of the next experiment is Pseudomonas putida. In words: Antibacterial activity against Pseudomonas putida after 16 hrs by microbroth dilution method. Format: functional. In short, it runs like this: as §3
The subject of experiment [7] is Enterococcus faecalis. In words: Antibacterial activity against vancomycin-resistant Enterococcus faecalis U503 after 16 hrs by microbroth dilution method. It is filed as functional. The settings on record: U503, 16 h. In short, it runs like this: as §2
The next experiment relates to Listeria monocytogenes. The experiment in a line: Antibacterial activity against Listeria monocytogenes 4b F2365 after 16 hrs by microbroth dilution method. It is filed as functional. As to conditions: 4b F2365, 16 h. In short, it runs like this: as §2
The subject of experiment [8] is Bacillus anthracis. In words: Antibacterial activity against Bacillus anthracis Sterne after 16 hrs by microbroth dilution method. It is filed as functional.
Experiment [9] deals with Enterococcus faecalis. The experiment in a line: Antibacterial activity against vancomycin-resistant Enterococcus faecalis U503 after 16 hrs by microbroth dilution method in presence of vancomycin. It is filed as functional. The settings on record: U503, 16 h.
Experiment [10] concerns Bacillus subtilis. The experiment in a line: Antibacterial activity against Bacillus subtilis 168 after 16 hrs by microbroth dilution method. As to conditions: subsp. subtilis str. 168, 16 h. Format: functional. In short, it runs like this: as §3

Turning to `CCOc1cc(/C=C2\SC(=S)N(c3ccc(F)cc3)C2=O)ccc1O`, the IC50 in [1] was 41 µM; in the experiment with Bacillus subtilis [2], above 200 µM; with Escherichia coli [3] it was above 200 µM; in [4], 150 µM; in the experiment on Saccharomyces cerevisiae it was above 200 µM.

In the case of `CN1C(=O)/C(=C/c2ccc(-c3cc(Cl)ccc3Cl)o2)SC1=S`, the IC50 (in experiment [1]; in the experiment on Bacillus subtilis [2]; in the experiment with Escherichia coli [3]; in [4]; in the experiment on Saccharomyces cerevisiae) was above 200 µM each time.

As for `O=C1/C(=C/c2ccc(Cl)cc2Cl)SC(=S)N1Cc1ccco1`, the IC50 in experiment [1] was above 100 µM; in the experiment on Bacillus subtilis [2] it was above 200 µM; in the experiment with Escherichia coli [3], above 200 µM; in experiment [4], above 100 µM; with Saccharomyces cerevisiae, above 200 µM.

Regarding `O=C(O)c1ccc(N2C(=O)/C(=C/c3ccc(Br)cc3)SC2=S)cc1`, the IC50 was above 200 µM in experiment [1]; above 200 µM in the experiment with Bacillus subtilis [2]; above 200 µM in the experiment with Escherichia coli [3]; 170 µM in experiment [4]; above 200 µM with Saccharomyces cerevisiae.

For the molecule `Cc1ccc(-c2ccc(/C=C3\SC(=S)N(CCCC(=O)O)C3=O)o2)c([N+](=O)[O-])c1`, the IC50 in experiment [1] is above 100 µM; in the experiment on Bacillus subtilis [2], 3.2 µM; with Escherichia coli [3], above 200 µM; in [4] it was 5.7 µM; in the experiment on Saccharomyces cerevisiae, above 200 µM.

On to `O=C1/C(=C\c2cccc(O)c2O)SC(=S)N1Cc1ccco1`, for which the IC50 is above 100 µM in experiment [1]; above 200 µM in the experiment on Bacillus subtilis [2]; above 200 µM with Escherichia coli [3]; 5.3 µM in experiment [4]; above 200 µM in the experiment with Saccharomyces cerevisiae.

`O=C(O)CCCCCN1C(=O)/C(=C/c2ccc(-c3cc(Cl)ccc3Cl)o2)SC1=S`: the IC50 in experiment [1] was above 100 µM; with Bacillus subtilis [2], 5.6 µM; with Escherichia coli [3] it was above 200 µM; in experiment [4], 3.8 µM; with Saccharomyces cerevisiae, above 200 µM.

With `Cc1cc(Cl)ccc1-c1ccc(/C=C2\SC(=S)N(CC(=O)O)C2=O)o1`, the MIC is 8 µg/mL (≈ 20.3 µM) in the experiment with Staphylococcus aureus; 1.24 µg/mL in the experiment with Bacillus anthracis [5]; above 64 µg/mL against Escherichia coli [6]; above 64 µg/mL in the experiment with Pseudomonas putida; 1 µg/mL (≈ 2.54 µM) in the experiment with Enterococcus faecalis [7]; 4 µg/mL (≈ 10.2 µM) in the experiment on Listeria monocytogenes. For the same molecule, the values for the MIC with Bacillus anthracis [8] and with Enterococcus faecalis [9] were 1 µg/mL (≈ 2.54 µM) and 1.78 µg/mL, respectively. For the same molecule, the IC50 in [1] was 260 µM; in the experiment on Bacillus subtilis [2], 2.9 µM; with Escherichia coli [3] it was above 200 µM; with Saccharomyces cerevisiae it was above 200 µM.

Regarding `O=C(O)CCN1C(=O)/C(=C/c2ccc(-c3ccc(Cl)cc3Cl)o2)SC1=S`, the MIC is 4 µg/mL (≈ 9.34 µM) in the experiment on Staphylococcus aureus; above 64 µg/mL with Escherichia coli [6]; above 64 µg/mL against Pseudomonas putida; 4 µg/mL (≈ 9.34 µM) against Enterococcus faecalis [7]; 0.125 µg/mL (≈ 0.292 µM) in the experiment on Listeria monocytogenes; 0.25 µg/mL (≈ 0.584 µM) against Bacillus anthracis [8]. Further, the MIC against Bacillus subtilis [10] is 0.125 µg/mL (≈ 0.292 µM). The IC50 in experiment [1] is 2.1 µM; with Bacillus subtilis [2] it was 0.43 µM; with Escherichia coli [3], above 200 µM; in experiment [4], 2.4 µM; with Saccharomyces cerevisiae, 180 µM.

Consider `COc1cccc(/C=C2\SC(=S)N(Cc3ccco3)C2=O)c1OC`, for which the half-maximal inhibitory concentration (IC50) was above 100 µM in [1]; above 200 µM with Bacillus subtilis [2]; above 200 µM with Escherichia coli [3]; above 100 µM in experiment [4]; above 200 µM with Saccharomyces cerevisiae.

For `CN(C)c1ccc(/C=C2\SC(=S)N(Cc3ccco3)C2=O)cc1`, the IC50 in experiment [1] was above 100 µM; in the experiment with Bacillus subtilis [2], above 200 µM; in the experiment on Escherichia coli [3], above 200 µM; in [4] it was above 100 µM; in the experiment with Saccharomyces cerevisiae it was above 200 µM.

Regarding `CC(=O)c1ccc(-c2ccc(/C=C3\SC(=S)N(c4ccccc4)C3=O)o2)cc1`, the IC50 in [1] was 85 µM; with Bacillus subtilis [2] it was above 200 µM; with Escherichia coli [3] it was above 200 µM; in experiment [4], 32 µM; in the experiment with Saccharomyces cerevisiae, above 200 µM.

With `CCN1C(=O)/C(=C/c2ccc(OCC(=O)O)cc2)SC1=S`, the half-inhibitory concentration (IC50) is above 100 µM in [1]; above 200 µM in the experiment on Bacillus subtilis [2]; above 200 µM in the experiment with Escherichia coli [3]; above 100 µM in experiment [4]; above 200 µM in the experiment on Saccharomyces cerevisiae.

With `CCOc1cccc(/C=C2\SC(=S)N(Cc3ccco3)C2=O)c1O`, the half-inhibitory concentration (IC50) in [1] is above 100 µM; in the experiment with Bacillus subtilis [2], above 200 µM; in the experiment on Escherichia coli [3], above 200 µM; in experiment [4], above 100 µM; in the experiment with Saccharomyces cerevisiae, above 200 µM.

`CCOc1cc(/C=C2\SC(=S)N(c3cccc(F)c3)C2=O)ccc1OC(=O)c1cccs1`: the IC50 (in experiment [1]; in the experiment with Bacillus subtilis [2]; with Escherichia coli [3]; in [4]; in the experiment on Saccharomyces cerevisiae) was above 200 µM throughout.

Turning to `CC1=CC(=O)/C(=C\N2C(=O)/C(=C/c3cccc(O)c3)SC2=S)C(=O)O1`, the IC50 in [1] is above 100 µM; with Bacillus subtilis [2], above 200 µM; in the experiment on Escherichia coli [3], above 200 µM; in experiment [4] it was above 100 µM; with Saccharomyces cerevisiae, above 200 µM.

On to `CCN1C(=O)/C(=C/c2ccc(OC)cc2)SC1=S`, for which the IC50 in experiment [1] was above 100 µM; in the experiment on Bacillus subtilis [2], above 200 µM; in the experiment on Escherichia coli [3] it was above 200 µM; in [4] it was above 100 µM; in the experiment with Saccharomyces cerevisiae, above 200 µM.
